In ChEMBL document CHEMBL1122708, “Preparation and antibacterial activities of new 1,2,3-diazaborine derivatives and analogues” (1984) one finds MIC and ED50 data, which are given here for 13 molecules.

The structures appear in SMILES notation. ≈ marks a conversion by molar mass, not a printed value. A value given as a limit tells only on which side of the number the result lay.

One experiment has as its system Proteus mirabilis. The experiment can be described thus: Minimum inhibitory concentration against Proteus mirabilis delta 89. It is filed as functional.
The test system of the next experiment is Klebsiella aerogenes. Kind of experiment: Minimum inhibitory concentration of compound against Enterobacter aerogenes delta 220. It is filed as functional.
A further experiment deals with Salmonella typhimurium. The experiment can be described thus: Minimum inhibitory concentration of compound against Salmonella Typhimurium delta 119. It counts as functional, Salmonella enterica subsp. enterica serovar Typhimurium. The note with it: Salmonella enterica.
Experiment [1] relates to Escherichia coli. The experiment can be described thus: Minimum inhibitory concentration of compound against Escherichia coli delta 120. It is filed as functional.
Experiment [2] concerns Escherichia coli. The experiment can be described thus: Antibacterial activity againist Escherichia coli 120 infected NMRI mice after peroral administration. It is filed as functional. The note with it: po. The method in brief:
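ED50 in NMRI mice infected intraperitoneally with E. coli 120; compound given orally immediately and 5 h after infection.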

Experiment [3] deals with Neisseria gonorrhoeae. The experiment can be described thus: Minimum inhibitory concentration of compound against Neisseria gonorrhoeae AS 7720. It counts as functional. The method in brief:
(§1)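 Agar dilution on Kellogg agar, 10⁶ colony forming units, incubated 20 h at 36 °C in 5% CO₂; MIC is the lowest concentration giving no visible growth.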

Experiment [4] concerns Neisseria gonorrhoeae. The experiment can be described thus: Minimum inhibitory concentration of compound against Neisseria gonorrhoeae W2. It counts as functional. Put shortly:
as §1

A further experiment concerns Klebsiella pneumoniae. Kind of experiment: Minimum inhibitory concentration of compound against Klebsiella pneumoniae delta 217. It counts as functional.

For orientation: MIC means the least concentration at which growth counts as inhibited. For orientation: ED50 means the dose that gives a 50% effect, or the effect in half of the subjects. Lower therefore signals greater potency. On to `Cc1ccc(S(=O)(=O)N2N=Cc3sc(C)cc3B2O)c(Cl)c1`, for which the MIC came to 1.56 µg/mL (≈ 4.4 µM) in the experiment with Proteus mirabilis; 50 µg/mL (≈ 141 µM) with Klebsiella aerogenes; 12.5 µg/mL (≈ 35.2 µM) against Salmonella typhimurium; 50 µg/mL (≈ 141 µM) in the experiment on Escherichia coli [1]; 0.5 µg/mL (≈ 1.41 µM) against Neisseria gonorrhoeae [3]; 1 µg/mL (≈ 2.82 µM) against Neisseria gonorrhoeae [4]. The molecule further gave an MIC against Klebsiella pneumoniae of 1.56 µg/mL (≈ 4.4 µM). This molecule also gave an ED50 with Escherichia coli [2] of 32 mg/kg.

On to `Cc1ccc2c(c1)C=NN(S(=O)(=O)c1ccc(N)cc1)B2O`, for which the MIC in the experiment with Proteus mirabilis was 0.39 µg/mL (≈ 1.24 µM); in the experiment with Klebsiella aerogenes, 25 µg/mL (≈ 79.3 µM); in the experiment with Salmonella typhimurium, 3.12 µg/mL (≈ 9.9 µM); in the experiment with Escherichia coli [1] it was 6.25 µg/mL (≈ 19.8 µM); against Neisseria gonorrhoeae [3] it was 2 µg/mL (≈ 6.35 µM); against Neisseria gonorrhoeae [4], 8 µg/mL (≈ 25.4 µM). In the experiment with Klebsiella pneumoniae, this molecule returned an MIC of 1.56 µg/mL (≈ 4.95 µM). Moreover, the ED50 with Escherichia coli [2] turned out to be 5 mg/kg.

As to `Cc1ccc(S(=O)(=O)N2N=Cc3cc(Br)sc3B2O)cc1`, the MIC against Proteus mirabilis was 25 µg/mL (≈ 64.9 µM); in the experiment on Klebsiella aerogenes, > 50 µg/mL; against Salmonella typhimurium, > 50 µg/mL; with Escherichia coli [1], > 50 µg/mL; against Neisseria gonorrhoeae [3], > 8 µg/mL; in the experiment with Neisseria gonorrhoeae [4], > 8 µg/mL. Besides, the MIC in the experiment on Klebsiella pneumoniae was > 50 µg/mL. The ED50 in the experiment on Escherichia coli [2] was > 300 mg/kg.

Regarding `Cc1ccccc1S(=O)(=O)N1N=Cc2sc(Br)cc2B1O`, the MIC in the experiment on Proteus mirabilis came to 1.56 µg/mL (≈ 4.05 µM); with Klebsiella aerogenes it was 50 µg/mL (≈ 130 µM); against Salmonella typhimurium it was 6.25 µg/mL (≈ 16.2 µM); against Escherichia coli [1] it was 25 µg/mL (≈ 64.9 µM); against Neisseria gonorrhoeae [3] it was 0.5 µg/mL (≈ 1.3 µM); against Neisseria gonorrhoeae [4], 0.5 µg/mL (≈ 1.3 µM). In the experiment with Klebsiella pneumoniae, this molecule showed an MIC of 3.12 µg/mL (≈ 8.1 µM). It took a dose of 57 mg/kg to reach the 50% effect level in the experiment with Escherichia coli [2] (ED50).

As to `Cc1ccc(S(=O)(=O)N2N=Cc3sc(Br)cc3B2O)c(Cl)c1`, the MIC is 3.12 µg/mL (≈ 7.44 µM) with Proteus mirabilis; 50 µg/mL (≈ 119 µM) in the experiment on Klebsiella aerogenes; 12.5 µg/mL (≈ 29.8 µM) against Salmonella typhimurium; 50 µg/mL (≈ 119 µM) in the experiment with Escherichia coli [1]; 0.25 µg/mL (≈ 0.596 µM) in the experiment with Neisseria gonorrhoeae [3]; 1 µg/mL (≈ 2.38 µM) against Neisseria gonorrhoeae [4]. The MIC in the experiment on Klebsiella pneumoniae was 6.25 µg/mL (≈ 14.9 µM). In the experiment with Escherichia coli [2], this molecule yielded an ED50 of 39 mg/kg.

`CCc1cc2c(s1)B(O)N(S(=O)(=O)c1ccc(C)cc1)N=C2`: the MIC in the experiment with Proteus mirabilis amounted to 1.25 µg/mL (≈ 3.74 µM); against Klebsiella aerogenes, 25 µg/mL (≈ 74.8 µM); against Salmonella typhimurium it was 1.56 µg/mL (≈ 4.67 µM); in the experiment with Escherichia coli [1], 6.25 µg/mL (≈ 18.7 µM); in the experiment on Neisseria gonorrhoeae [3] it was 0.25 µg/mL (≈ 0.748 µM); with Neisseria gonorrhoeae [4], 0.5 µg/mL (≈ 1.5 µM). In the experiment with Klebsiella pneumoniae, this molecule yielded an MIC of 1.25 µg/mL (≈ 3.74 µM). Also, the ED50 in the experiment with Escherichia coli [2] turned out to be 9 mg/kg.

On to `CCCS(=O)(=O)N1N=Cc2c(ccn2C)B1O`, for which the MIC with Proteus mirabilis is > 50 µg/mL; with Klebsiella aerogenes it was > 50 µg/mL; against Salmonella typhimurium, > 50 µg/mL; with Escherichia coli [1], > 50 µg/mL; with Neisseria gonorrhoeae [3], > 8 µg/mL; against Neisseria gonorrhoeae [4], > 8 µg/mL. In the experiment on Klebsiella pneumoniae, this molecule displayed an MIC of 25 µg/mL (≈ 98 µM). Besides, in the experiment with Escherichia coli [2], the median effective dose (ED50) is > 300 mg/kg.

Turning to `Cc1ccc(S(=O)(=O)N2N=Cc3c(ccc4ccccc34)B2O)cc1`, the MIC in the experiment with Proteus mirabilis was 3.12 µg/mL (≈ 8.91 µM); against Klebsiella aerogenes, > 50 µg/mL; against Salmonella typhimurium, > 50 µg/mL; in the experiment on Escherichia coli [1], > 50 µg/mL; with Neisseria gonorrhoeae [3] it was 2 µg/mL (≈ 5.71 µM); with Neisseria gonorrhoeae [4] it was 8 µg/mL (≈ 22.8 µM). For the same molecule, the MIC against Klebsiella pneumoniae was 25 µg/mL (≈ 71.4 µM). Also, the ED50 in the experiment on Escherichia coli [2] is > 100 mg/kg.

On to `CC(=O)Nc1ccc(S(=O)(=O)N2N=Cc3sc(Br)cc3B2O)cc1`, for which the minimum inhibitory concentration (MIC) in the experiment on Proteus mirabilis worked out at 3.12 µg/mL (≈ 7.29 µM); in the experiment with Klebsiella aerogenes it was 25 µg/mL (≈ 58.4 µM); in the experiment on Salmonella typhimurium, 3.12 µg/mL (≈ 7.29 µM); in the experiment with Escherichia coli [1] it was 25 µg/mL (≈ 58.4 µM); in the experiment on Neisseria gonorrhoeae [3], 1 µg/mL (≈ 2.34 µM); in the experiment with Neisseria gonorrhoeae [4], 1 µg/mL (≈ 2.34 µM). In the experiment with Klebsiella pneumoniae, inhibition of growth (MIC) required 3.12 µg/mL (≈ 7.29 µM). It took a dose of 55 mg/kg to reach the 50% effect level in the experiment with Escherichia coli [2] (ED50).

For `CCc1cc2c(s1)B(O)N(S(=O)(=O)c1ccccc1Cl)N=C2`, the MIC against Proteus mirabilis is 1.56 µg/mL (≈ 4.4 µM); against Klebsiella aerogenes it was 25 µg/mL (≈ 70.5 µM); in the experiment with Salmonella typhimurium, 2.5 µg/mL (≈ 7.05 µM); with Escherichia coli [1], 10 µg/mL (≈ 28.2 µM); with Neisseria gonorrhoeae [3], 0.5 µg/mL (≈ 1.41 µM); with Neisseria gonorrhoeae [4], 1 µg/mL (≈ 2.82 µM). The same molecule returned an MIC in the experiment on Klebsiella pneumoniae of 1.25 µg/mL (≈ 3.52 µM). For the same molecule, the ED50 with Escherichia coli [2] came out at 24 mg/kg.

`O=S(=O)(c1ccccc1)N1N=Cc2sc(Br)cc2B1O`: the minimum inhibitory concentration (MIC) turned out to be 1.56 µg/mL (≈ 4.2 µM) in the experiment with Proteus mirabilis; 12.5 µg/mL (≈ 33.7 µM) in the experiment on Klebsiella aerogenes; 0.78 µg/mL (≈ 2.1 µM) in the experiment with Salmonella typhimurium; 3.12 µg/mL (≈ 8.41 µM) with Escherichia coli [1]; 1 µg/mL (≈ 2.7 µM) against Neisseria gonorrhoeae [3]; 2 µg/mL (≈ 5.39 µM) in the experiment on Neisseria gonorrhoeae [4]. Also, 0.78 µg/mL (≈ 2.1 µM) was the least that counted as inhibitory against Klebsiella pneumoniae (MIC). For the same molecule, the ED50 in the experiment with Escherichia coli [2] is ~20 mg/kg.

Regarding `Cc1ccc(S(=O)(=O)N2N=Cc3oc(C)cc3B2O)cc1`, the minimal inhibitory concentration (MIC) in the experiment on Proteus mirabilis was 3.12 µg/mL (≈ 10.3 µM); against Klebsiella aerogenes, 25 µg/mL (≈ 82.2 µM); against Salmonella typhimurium it was 3.12 µg/mL (≈ 10.3 µM); against Escherichia coli [1], 12.5 µg/mL (≈ 41.1 µM); against Neisseria gonorrhoeae [3], 1 µg/mL (≈ 3.29 µM); against Neisseria gonorrhoeae [4], 8 µg/mL (≈ 26.3 µM). In the experiment with Klebsiella pneumoniae, this molecule displayed an MIC of 1.56 µg/mL (≈ 5.13 µM). The ED50 in the experiment with Escherichia coli [2] is ~10 mg/kg.

Regarding `Cc1ccc2c(c1)C=NN(S(=O)(=O)c1ccc(N)cc1Cl)B2O`, the MIC with Proteus mirabilis stood at 0.39 µg/mL (≈ 1.12 µM); with Klebsiella aerogenes, 10 µg/mL (≈ 28.6 µM); with Salmonella typhimurium, 3.12 µg/mL (≈ 8.92 µM); against Escherichia coli [1] it was 10 µg/mL (≈ 28.6 µM); in the experiment on Neisseria gonorrhoeae [3], 1 µg/mL (≈ 2.86 µM); with Neisseria gonorrhoeae [4], 1 µg/mL (≈ 2.86 µM). This molecule registered a minimum inhibitory concentration (MIC) against Klebsiella pneumoniae of 0.78 µg/mL (≈ 2.23 µM). In the experiment on Escherichia coli [2], this molecule gave an ED50 of 14 mg/kg.
